The text below walks through data of PubChem BioAssay AID2097 (Broad Institute, 2009).

Out of some 300,000 compounds screened, about 120 (0.04%) were called active.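 The calls were made as follows: active = more than half of replicate wells score below -50%, meaning over 50% inhibition versus plate controls; inconclusive = some replicates but at most half score below -50%; inactive = no replicate scores below -50%.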 The list comes from a sample in which actives are over-represented; it also holds similar structures and randomly drawn compounds.

The assay deals with Glycogen synthase kinase-3 beta (Homo sapiens) (UniProt P49841). As to the kind of experiment: human GSK3beta kinase inhibitors, primary screen, biochemical, cell-free homogeneous, HTS (AID 2097).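 Also: 0% = median DMSO wells and -100% = median GW8510 positive control wells.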 The note with it: GST-GSK3beta kinase, ADP-Glo luminescence, 60 min; at 10 µM; stronger effect = lower value. In short, it runs like this: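 Test system: GST-tagged human GSK3beta kinase, cell-free; evaluation: activity score scaled between in-plate DMSO and GW8510 controls; measured by: ADP-Glo luminescence; incubation: 60 min reaction, RT; benchmarks: DMSO and 20 µM GW8510; reagent: peptide substrate plus 25 µM ATP (final); medium: Tris/MgCl2 kinase buffer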
Glycogen synthase kinase-3 beta (Homo sapiens), sequence (P49841 whole entry, looked up): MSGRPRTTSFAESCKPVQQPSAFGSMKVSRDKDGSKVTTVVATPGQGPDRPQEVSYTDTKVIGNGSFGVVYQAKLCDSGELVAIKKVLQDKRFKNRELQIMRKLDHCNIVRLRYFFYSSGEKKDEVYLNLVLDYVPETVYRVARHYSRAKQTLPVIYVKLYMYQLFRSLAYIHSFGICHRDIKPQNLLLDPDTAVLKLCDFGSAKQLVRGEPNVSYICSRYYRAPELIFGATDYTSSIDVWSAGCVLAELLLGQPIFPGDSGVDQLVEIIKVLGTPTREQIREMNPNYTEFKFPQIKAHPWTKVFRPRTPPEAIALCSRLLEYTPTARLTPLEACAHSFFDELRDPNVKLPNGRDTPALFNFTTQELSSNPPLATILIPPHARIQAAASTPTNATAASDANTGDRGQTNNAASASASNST
For the compound `Cc1nn(-c2ccccc2)c2c1c(C)c(CCC(=O)NCC1CCCO1)c(=O)n2C` (configuration not stated), the activity score (negative = inhibition) is -0.881% (inactive). For `CCOc1ccc(NC(=O)c2ccc(NC(=O)CN3C(=O)C(=O)N(CC(C)C)C3=O)cc2)cc1`, the activity score (negative = inhibition) was 0.0927% (inactive). Then `COC(=O)Nc1ccc(S(=O)(=O)N2CCN(CCN3C(=O)C4C5C=CC(C5)C4C3=O)CC2)cc1` (configuration not stated), with -3.94% (inactive); and `Cc1ccc(OCCNC(=O)CNC(=O)c2ccc(C)c(C)c2)cc1`, with -1.65% (inactive). Then `COC(=O)C1=NNC2(c3ccc(C)cc3)C(=O)N(c3cccc(C)c3C)C(=O)C12` (configuration not stated), with 1.69% (inactive). Regarding `COc1ccc(OC)c(-c2csc(NC(=O)C3=NNC(=O)CC3)n2)c1`, the activity score (negative = inhibition) was -0.495% (inactive).

Regarding `CC(C)(C)NC(=O)CN(C(=O)c1csnn1)c1ccccc1-c1ccccc1`, the activity score (negative = inhibition) was -0.766% (inactive). On to `Cc1c(NC(=S)NC(=O)CCc2ccccc2)c(=O)n(-c2ccccc2)n1C`, for which the activity score (negative = inhibition) is 0.697% (inactive). As for `O=C(O)C1CCCN1C1=NS(=O)(=O)c2ccccc21` (configuration not stated), the activity score (negative = inhibition) was 1.84% (inactive). The figure for `COc1cc(C(=O)NCc2nnc(SCC(=O)Nc3nc4ccc(C)cc4s3)o2)cc(OC)c1OC` is -2.02% (inactive); for `COc1ccc(C(=O)NC(C)Cn2nc(C)cc2C)cc1OC1CCN(C(C)=O)CC1` (configuration not stated) it is -1.16% (inactive); for `Cc1c(C(=O)NCCN(C)C)oc2ccc(S(=O)(=O)N3CCCC3)cc12` it is -4.78% (inactive). Turning to `COCCCNC(=O)CNC(=S)N(Cc1cc(OC)c(OC)c(OC)c1)C1CCCC1`, the activity score (negative = inhibition) was -1.22% (inactive). The figure for `CC(OC(=O)c1ccc(S(=O)(=O)N2CCOCC2)cc1)c1ccccc1` (configuration not stated) is -0.509% (inactive). For `C=CCn1cc(C(=O)NCc2ccc(Cl)cc2)c(=O)c2cc(S(=O)(=O)N(CC)CC)ccc21`, the activity score (negative = inhibition) is 4.27% (inactive). For `Nc1nonc1-n1nnc(C(=O)N/N=C\c2ccncc2)c1CN1CCCCC1`, the activity score (negative = inhibition) was -94.2% (active).

Turning to `COc1ccccc1C(=O)Nc1ccnn1C1CCN(C(=O)C(C)(C)C)CC1`, the activity score (negative = inhibition) is -0.909% (inactive).

In the case of `CCc1nn(CCCC(=O)Nc2ccc(C)cc2C)c(=O)c2cc3occc3n12`, the activity score (negative = inhibition) was 2.31% (inactive).

Turning to `CCNC(=S)N(CCN(CC)CC)Cc1cc2cc3c(cc2[nH]c1=O)OCCO3`, the activity score (negative = inhibition) is 1.49% (inactive).

As to `O=C(N/N=C/c1cccc(O)c1)c1cc2c(ccc3ccccc32)o1`, the activity score (negative = inhibition) is -3.92% (inactive). As for `CC(=O)Nc1ccc(C(=O)Nc2cccc(S(=O)(=O)NC3=NCCC3)c2)cc1`, the activity score (negative = inhibition) was 1.23% (inactive). Then `CN(CC(=O)Nc1ccccc1Cl)C(=O)c1ccccc1SCC(=O)N1CCCC1`, with -1.62% (inactive); and `COc1ccc(C(=O)Oc2ccc(-c3nnco3)cc2)cc1S(=O)(=O)N1CCOCC1`, with 2.99% (inactive); and `Cc1cc(C)c(OCCN2CC(C)OC(C)C2)c(Br)c1` (configuration not stated), with -2.1% (inactive).

For the compound `COc1ccccc1N(C)C(=O)c1cc(S(=O)(=O)N2CCc3ccccc32)cn1C`, the activity score (negative = inhibition) is 0.131% (inactive). In the case of `CC(C)Cc1ccc(C(C)C(=N)N)cc1` (configuration not stated), the activity score (negative = inhibition) was -0.885% (inactive). As to `COC(=O)c1ccc(CNC(=O)C2CCC(=O)N(Cc3cccc(F)c3)C2)cc1` (configuration not stated), the activity score (negative = inhibition) is -6.3% (inactive). The figure for `COc1ccc2c(c1OC)C(=O)N(c1ccc(O)cc1)C2` is -1.79% (inactive); for `Cc1ccc(OCC(=O)Nc2ccc(C(=O)O)cc2NC(=O)COc2ccc(C)c(C)c2)cc1C` it is 2.29% (inactive); for `Cn1c(=O)[nH]c(=O)c2c1nc(N1CCN(C(c3ccccc3)c3ccccc3)CC1)n2CCO` it is -22.6% (inactive). On to `C1=C(N2CCOCC2)/C(=C/c2nc3ccccc3[nH]2)CC1`, for which the activity score (negative = inhibition) was -1.13% (inactive). `Cc1nc(SCC(=O)NC2CCCC2)[nH]c(=O)c1C`: the activity score (negative = inhibition) was 1.74% (inactive). The figure for `COCCn1c(SCC(=O)Nc2ccccc2F)nc2c(c1=O)SCC2` is 0.573% (inactive); for `CCn1cc(C(=O)NCCC(=O)NCCO)c(=O)c2cc3c(cc21)OCO3` it is -2.21% (inactive). The figure for `OCCCNc1nccc(-c2cc(Nc3cccc(Cl)c3)ncn2)n1` is -98.4% (active). Then `O=C1COc2ccc(C(=O)COC(=O)C3CC(O)CN3S(=O)(=O)c3ccc(Cl)cc3)cc2N1` (configuration not stated), with 1.53% (inactive); and `C[C@H](NC(=O)[C@@H]1Cc2ccccc2CN1C(=O)OC(C)(C)C)C(=O)NC1CCCC1`, with 0.0958% (inactive); and `O=C(NCCNc1ccc([N+](=O)[O-])cc1Cl)c1ccccc1F`, with -5.43% (inactive).

`CC(=O)C1=C(C)NC(C)=C(C(C)=O)C1c1cn(-c2ccccc2)nc1-c1cccs1`: the activity score (negative = inhibition) was -1.7% (inactive). For `COc1ccc(C2OCC3(CO2)SC(=O)NC3=O)cc1OC` (configuration not stated), the activity score (negative = inhibition) is -1.61% (inactive). Then `O=C1NC(Nc2nc3ccccc3s2)(C(F)(F)F)C(=O)N1C1CCCCC1` (configuration not stated), with -3.19% (inactive); and `Cc1cc(C)n2nc(C(=O)N(C)C(c3ccccc3)c3ccccc3)nc2n1`, with -1.04% (inactive); and `Cc1cccc(-c2nc3c(c(SCC(=O)N4CCOCC4)n2)CCCC3)c1`, with -0.852% (inactive). Then `O=S(=O)(NC1CC1)c1ccc(F)c(F)c1`, with 1.68% (inactive); and `Cc1cccc(NC(=O)C2CC(=O)OC23CCCC3)c1` (configuration not stated), with 2.08% (inactive). The figure for `CCC1(c2ccccc2)NC(=O)N(CC(=O)Nc2ccccc2C(=O)NC2CCCC2)C1=O` (configuration not stated) is 1.66% (inactive).

Consider `C=C(C)C(=O)O[C@H]1C/C(C)=C\C(=O)/C=C(\C)[C@H](O)[C@@H]2OC(=O)C(=C)[C@@H]21`, for which the activity score (negative = inhibition) was 2.58% (inactive).

As to `O=C(NCc1ccco1)/C(=C\c1cccc([N+](=O)[O-])c1)NC(=O)c1ccco1`, the activity score (negative = inhibition) was -2.64% (inactive). With `CC1CC2=C(CC1/C=N/NC(N)=S)C(C)(C)CCC2` (configuration not stated), the activity score (negative = inhibition) was -1.32% (inactive).

`O=[N+]([O-])c1ccccc1S(=O)(=O)Nc1cccc2cccnc12`: the activity score (negative = inhibition) is 0.31% (inactive). For the compound `CCCCC(NC(=O)c1cccc(Br)c1)C(=O)O` (configuration not stated), the activity score (negative = inhibition) was -0.419% (inactive).

Take `COCCn1c(C)cc(C(=O)CSc2nc3ccccc3c(=O)n2C(C)COC)c1C` (configuration not stated): the activity score (negative = inhibition) is -2.4% (inactive). `CCc1cccc(NC(=S)N(CCN(C)C)C2CCN(C(C)C)CC2)c1`: the activity score (negative = inhibition) was 1.7% (inactive). The figure for `COc1nc(Oc2ccc(=O)n(C)n2)nc(N(C)C)n1` is 0.382% (inactive); for `O=C(OCc1nnc(-c2ccccc2)o1)c1cc(=O)[nH]c2ccccc12` it is -0.304% (inactive); for `COc1ccc(CNS(=O)(=O)c2cc3c4c(c2)CCN4C(=O)CC3)cc1` it is 0.199% (inactive). The figure for `CCOc1ccc(/C=N/Nc2nncc(-c3ccccc3)n2)cc1OC` is -0.0724% (inactive).
